Assay results: ChEMBL document CHEMBL1142567, “Inhibition of leukotriene biosynthesis by stilbenoids from Stemona species” (J Nat Prod, 2005)
Activity calls are given as the source filed them. No cut-off for these calls is given here.

Key:
Format in all cases: functional
[1] = Ex vivo inhibition of leukotriene formation in calcium ionophore activated human neutrophilic granulocyte by ELISA
How it was run: (§1)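 Human neutrophil granulocytes carrying 5-LOX activity, isolated by sedimentation rate and lysis tolerance. Cells activated with calcium ionophore, then incubated with test sample and arachidonic acid. Reaction stopped with formic acid and centrifuged. Supernatant diluted 50-fold; LTB4 measured by competitive EIA (18 h, 4 °C; Ellman's development; 412 nm). Samples tested at 50, 25, 10, 5 and 1 µM in duplicate. Inhibition given as percent of control; IC50 by probit-log analysis. Trypan blue viability check.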

[2] = (§2) Ex vivo inhibition of leukotriene formation in calcium ionophore activated human neutrophilic granulocyte at 50 uM by ELISA; how it was run: as §1
[3] = species on record: Homo sapiens; test: as §2; how it was run: as §1
[4] = Ex vivo inhibition of leukotriene formation in calcium ionophore activated human neutrophilic granulocyte at 25 uM by ELISA; how it was run: as §1

Row | IC50 [1] [µM] | Structure (SMILES) | inhibition at 50 µM [2] [%] | Activity [3] | inhibition at 25 µM [4] [%]
1 | 22.7 | Oc1cc(O)cc(/C=C/c2ccccc2)c1 [PINOSYLVIN] |  |  | 
2 | 8.5 | COc1c(O)ccc2c1CCc1cc(O)c(C)c(OC)c1-2 [STEMANTHRENE A] |  |  | 
3 | 4.8 | COc1cc(O)c(C)c2c1-c1ccc(O)c(OC)c1CC2 [STEMANTHRENE D] |  |  | 
4 | 23.3 | COc1cc(O)cc(-c2cc3c(O)cccc3o2)c1 [STEMOFURAN B] |  |  | 
5 | > 50 | Cc1c(O)cc(-c2cc3ccccc3o2)cc1O [STEMOFURAN C] | 10 |  | 
6 | 26.3 | COc1cc(-c2cc3c(O)cccc3o2)c(C)c(OC)c1C [STEMOFURAN J] |  |  | 
7 | > 50 | COc1ccccc1CCc1cc(O)cc(O)c1 [STILBOSTEMIN A] | < 10 |  | 
8 | > 50 | Cc1c(O)cc(CCc2ccccc2)cc1O [STILBOSTEMIN B] | 10 |  | 
9 | 10.4 | CC(c1cc2ccccc2s1)N(O)C(N)=O (centres undefined) [ZILEUTON] |  |  | 

Second part, the molecule before the results:

Row | Structure (SMILES) | IC50 [1] [µM] | inhibition at 50 µM [2] [%] | Activity [3] | inhibition at 25 µM [4] [%]
10 | Oc1cc(O)cc(CCc2ccccc2)c1 [DIHYDROPINOSYLVIN] | > 50 | 10 |  | 
11 | CC[C@@H]1[C@H]2CCCCN3[C@H]2[C@@H](C[C@H]3[C@@H]2C[C@H](C)C(=O)O2)[C@H]2[C@@H]1OC(=O)[C@H]2C [NEOTUBEROSTEMONINE] | > 50 |  | inactive | 
12 | Oc1ccc(/C=C/c2cc(O)cc(O)c2)cc1 [RESVERATROL] | > 50 | < 10 |  | 
13 | COc1cc2c(c(O)c1C)-c1ccc(O)c(OC)c1CC2 [STEMANTHRENE B] |  |  |  | 100
14 | COc1c(O)ccc2c1CCc1c(C)c(O)c(C)c(OC)c1-2 [STEMANTHRENE C] |  |  |  | 100
15 | COc1cc(O)c(C)c(-c2cc3c(O)cccc3o2)c1 [STEMOFURAN D] | 30.3 |  |  | 
16 | COc1cc(-c2cc3c(O)c(C)ccc3o2)c(C)c(O)c1C [STEMOFURAN G] | 3.7 |  |  | 
17 | COc1ccccc1CCc1cc(O)c(C)c(O)c1 [STILBOSTEMIN D] | > 50 | < 10 |  | 
18 | COc1cc(O)c(C)c(CCc2cccc(O)c2OC)c1 [STILBOSTEMIN F] | > 50 | < 10 |  | 
19 | COc1cc(CCc2cccc(O)c2OC)cc(O)c1C [STILBOSTEMIN G] | 25.8 |  |  | 
20 | CC[C@@H]1[C@H]2CCCCN3[C@H]2[C@H](C[C@H]3[C@@H]2C[C@H](C)C(=O)O2)[C@@H]2[C@H]1OC(=O)[C@H]2C [TUBEROSTEMONINE] | > 50 |  | inactive | 
